Values after ≈ are worked out from the molar mass of the structure shown. “Also recorded” adds a separate entry of the source.
Key:
[1] = system: L. donovani promastigotes; assay: in vitro antileishmanial activity, alamarBlue assay; assay type: cell-based, Leishmania donovani; conditions: Leishmania donovani, 48 h; for IC50: read-out: L. donovani IC50, promastigotes, 48 h; for IC90: read-out: L. donovani IC90, promastigotes, 48 h
[2] = system: P. berghei (sensitive strain); assay: blood-schizontocidal activity against P. berghei infection in mice; assay type: in vivo, Plasmodium berghei; conditions: Swiss mice
Outline: (§1)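 Swiss mice of either sex (about 15–20 g, same age), six per group, inoculated intraperitoneally on day 0 with 1 × 10^7 infected erythrocytes from a donor mouse. Oral test compound at 100, 50, 25 or 10 mg/kg, CQ diphosphate (10 mg/kg/day × 4) or vehicle started 4 h later, on D0 to D+3. Giemsa tail-blood smears on D+4 and D+7. Curative: parasites eliminated, no relapse, all mice surviving to D+60.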

[3] = system: A. fumigatus ATCC 90906; assay: in vitro antifungal activity; assay type: cell-based, Aspergillus fumigatus; conditions: Aspergillus fumigatus; for IC50: ATCC90906, read-out: A. fumigatus IC50; for MFC: ATCC90906, read-out: A. fumigatus MFC; for MIC: ATCC90906, read-out: A. fumigatus MIC
Outline: (§2)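 Modified NCCLS broth method in Sabouraud dextrose. Inoculum set by OD630 to 1.5 × 10^3 CFU/mL. Test compound serially diluted in 20% DMSO/saline, duplicate wells, up to 20 μg/mL. Incubated 70–74 h at 35 °C; 530 nm read before and after. IC50 is 50% growth inhibition; MIC is no detectable growth. MFC from clear wells subcultured on agar. Amphotericin B control.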

[4] = system: SK-MEL, KB, BT-549, SK-OV-3, VERO and LLC-PK1 cells; assay: cytotoxicity, neutral red uptake assay; assay type: cell-based, mammalian; conditions: highest test concentration 4760 ng/mL
Outline: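 Cells seeded at 25 000/well and allowed 24 h to reach confluence. Test compound was then added and incubated 48 h. Viable cells were counted by a modified neutral red uptake method. The panel was four human cancer lines and two noncancerous mammalian kidney lines. Doxorubicin served as positive control and DMSO as negative control.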

[5] = system: SA (ATCC29213); assay: in vitro antibacterial activity; assay type: cell-based; conditions: Staphylococcus aureus; for IC50: ATCC29213, read-out: IC50 (concentration that affords 50% growth inhibition), SA; for MBC: ATCC29213, read-out: MBC (minimum bactericidal concentration), SA; for MIC: ATCC29213, read-out: MIC, SA
Outline: (§3)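 Test compound serially diluted in 20% DMSO/saline and plated in duplicate, up to 20 μg/mL. Inoculum in cation-adjusted Mueller–Hinton broth, pH 7.3, set by OD630 to 5 × 10^5 CFU/mL. Incubated 16–20 h at 35 °C; 530 nm read before and after. IC50 is 50% growth inhibition; MIC is no detectable growth. MBC from clear wells subcultured on agar. Ciprofloxacin control.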

[6] = system: C. neoformans ATCC90113; assay: in vitro antifungal activity; assay type: cell-based, Cryptococcus neoformans; conditions: Cryptococcus neoformans; for IC50: ATCC90113, read-out: C. neoformans IC50; for MFC: ATCC90113, read-out: C. neoformans MFC; for MIC: ATCC90113, read-out: C. neoformans MIC
Outline: as §2

[7] = system: C. albicans ATCC90028; assay: in vitro antifungal activity; assay type: cell-based, Candida albicans; conditions: Candida albicans; for IC50: ATCC90028, read-out: C. albicans IC50; for MFC: ATCC90028, read-out: C. albicans MFC; for MIC: ATCC90028, read-out: C. albicans MIC
Outline: as §2

[8] = system: P. falciparum (D6); assay: in vitro antimalarial activity, plasmodial LDH; assay type: cell-based, Plasmodium falciparum; conditions: Plasmodium falciparum, D6, 72 h, read-out: P. falciparum (D6) IC50
[9] = system: P. falciparum (W2); assay: in vitro antimalarial activity, plasmodial LDH; assay type: cell-based, Plasmodium falciparum; conditions: for IC50: Plasmodium falciparum, W2, 72 h, read-out: P. falciparum (W2) IC50, CQ-resistant W2 strain, 72 h
Outline: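 P. falciparum-infected erythrocytes (2% parasitemia, 2% hematocrit) in RPMI 1640 with 10% human serum and 60 μg/mL amikacin. Exposed to test compound dilutions for 72 h at 37 °C under 90% N2/5% O2/5% CO2. LDH measured with Malstat reagent (30 min, room temperature), then NBT/PES for 1 h in the dark, stopped with 5% acetic acid, read at 650 nm. IC50 from dose-response curves.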

[10] = system: MRSA (ATCC33591); assay: in vitro antibacterial activity; assay type: cell-based, methicillin-resistant Staphylococcus aureus; conditions: Staphylococcus aureus, ATCC33591|MRSA, read-out: MIC, MRSA
Outline: as §3

[11] = system: M. intracellulare (ATCC23068); assay: in vitro antibacterial activity, modified alamarBlue procedure; assay type: cell-based, Mycobacterium intracellulare; conditions: Mycobacterium intracellulare; for IC50: ATCC23068, read-out: IC50 (concentration that affords 50% growth inhibition), M. intracellulare; for MBC: ATCC23068, read-out: MBC (minimum bactericidal concentration), M. intracellulare; for MIC: ATCC23068, read-out: MIC, M. intracellulare
Outline: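 Modified alamarBlue microplate method. Test compound serially diluted in 20% DMSO/saline, duplicate wells, up to 20 μg/mL. Inoculum 2.0 × 10^6 CFU/mL in Middlebrook 7H9 with OADC, pH 7.3, containing 5% alamarBlue. Incubated 70–74 h at 37 °C, 10% CO2; fluorescence 544ex/590em read before and after. MIC: no blue-to-pink change. MBC by subculturing blue wells on agar. Ciprofloxacin control.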

[12] = system: multidrug-resistant P. yoelii nigeriensis; assay: blood-schizontocidal activity against P. yoelii nigeriensis infection in mice; assay type: in vivo, Plasmodium yoelii nigeriensis; conditions: Swiss mice
Outline: as §1

Row | SMILES | IC50 [1] [µg/mL] | IC90 [1] [µg/mL] | P. berghei blood-schizontocidal activity (mice cured/treated) ([2]; 10 mg/kg/day × 4, oral) | P. berghei blood-schizontocidal activity (mice cured/treated) ([2]; 25 mg/kg/day × 4, oral) | P. berghei blood-schizontocidal activity (mice cured/treated) ([2]; 50 mg/kg/day × 4, oral) | P. berghei blood-schizontocidal activity (mice cured/treated) ([2]; 100 mg/kg/day × 4, oral) | IC50 [3] [µg/mL] | MFC [3] [µg/mL] | MIC [3] [µg/mL] | cytotoxicity CTX [4] | IC50 [5] [µg/mL] | MBC [5] [µg/mL] | MIC [5] [µg/mL] | IC50 [6] [µg/mL] | MFC [6] [µg/mL] | MIC [6] [µg/mL] | IC50 [7] [µg/mL] | MFC [7] [µg/mL] | MIC [7] [µg/mL] | IC50 [8] [µg/mL] | further results
1 | CCCCCOc1c(OC)cc(NC(C)CCCN)c2nc(C(C)(C)C)ccc12 (stereo not drawn) [compound 46, N^4-(2-tert-Butyl-6-methoxy-5-(pentyloxy)quinolin-8-yl)pentane-1,4-diamine] | 32 (≈ 79.7 µM) | > 40 | active (4/6) | curative (6/6) | curative (6/6) | curative (6/6) | > 20 | > 20 | > 20 | NC (NC, not cytotoxic up to 4760 ng/mL (4.76 μg/mL)) | 9.04 (≈ 22.5 µM) | > 20 | > 20 | > 20 | > 20 | > 20 | > 20 | > 20 | > 20 | 0.02 (≈ 0.0498 µM) | IC50 [9]: 0.022 µg/mL (≈ 0.0548 µM); MIC [10]: > 20 µg/mL; IC50 [11]: > 20 µg/mL; MBC [11]: > 20 µg/mL; MIC [11]: > 20 µg/mL; P. yoelii nigeriensis blood-schizontocidal activity (mice cured/treated) ([12]; 25 mg/kg/day × 4, oral): active (4/6); P. yoelii nigeriensis blood-schizontocidal activity (mice cured/treated) ([12]; 50 mg/kg/day × 4, oral): curative (6/6); P. yoelii nigeriensis blood-schizontocidal activity (mice cured/treated) ([12]; 100 mg/kg/day × 4, oral): cured 100% mice; also recorded: curative (6/6)
2 | CCCCCCOc1c(OC)cc(NC(C)CCCN)c2nc(C(C)(C)C)ccc12 (stereo not drawn) [compound 47, N^4-(2-tert-Butyl-5-(hexyloxy)-6-methoxyquinolin-8-yl)pentane-1,4-diamine] | 4.6 (≈ 11.1 µM) | > 40 | active (5/6) | curative (6/6) | curative (6/6) | curative (6/6) | > 20 | > 20 | > 20 | NC (NC, not cytotoxic up to 4760 ng/mL (4.76 μg/mL)) | 2.77 (≈ 6.66 µM) | 5 (≈ 12 µM) | 5 (≈ 12 µM) | 2.97 (≈ 7.15 µM) | 5 (≈ 12 µM) | 5 (≈ 12 µM) | 15.4 (≈ 37.2 µM) | 20 (≈ 48.1 µM) | 20 (≈ 48.1 µM) | 0.042 (≈ 0.101 µM) | P. falciparum (W2) IC50 ([9]; CQ-resistant W2 strain, 72 h): 0.04 µg/mL; IC50 [9]: 0.042 µg/mL (≈ 0.101 µM); MIC [10]: 5 µg/mL (≈ 12 µM); IC50 [11]: 6.3 µg/mL (≈ 15.2 µM); MBC [11]: 10 µg/mL (≈ 24.1 µM); MIC [11]: 10 µg/mL (≈ 24.1 µM); P. yoelii nigeriensis blood-schizontocidal activity (mice cured/treated) ([12]; 25 mg/kg/day × 4, oral): inactive (0/6); P. yoelii nigeriensis blood-schizontocidal activity (mice cured/treated) ([12]; 50 mg/kg/day × 4, oral): cured 100% mice; also recorded: curative (6/6); P. yoelii nigeriensis blood-schizontocidal activity (mice cured/treated) ([12]; 100 mg/kg/day × 4, oral): curative (6/6)
